{"source": "paper PMC4682886", "about": "(ChemMedChem, 2015)", "key": {"[1]": {"system": "resistant clinical isolates of C. albicans", "type": "cell-based", "conditions": "for Growth (OD600) +Cpd 31 +Fluc: compound 31 3 μM + fluconazole 64 μg/mL; for Growth (OD600) +Cpd 31 +Fluc / Growth (OD600) +Fluc: 16 h in SC at 30°C; for Growth (OD600) +Fluc: fluconazole 64 μg/mL alone"}, "[2]": {"system": "C. albicans strain HLY4123 and fluconazole-resistant clinical isolates 26 and 45", "assay": "microbe, parasite or virus in culture", "type": "cell-based", "conditions": "for MICcpd (MIC90): compound 31 alone; for FICI: compound 31 and fluconazole; for MICcpd(+Flc) (MIC90): compound 31 in combination with fluconazole; for MIC90: Candida albicans"}, "[3]": {"system": "C. albicans susceptible strain HLY4123", "assay": "Dose-response curves of test compounds against C. albicans with fluconazole", "type": "cell-based", "conditions": "strain HLY4123, in the presence of fluconazole (0.25 μg/mL); mean ± SD of three independent experiments"}, "[4]": {"system": "NIH 3T3 cells", "assay": "Cytotoxicity against NIH 3T3 cells", "type": "cell-based", "conditions": "concentrations up to 1.5 mM, listed as Synazo-1", "outline": "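Test compound applied to NIH 3T3 cells at concentrations up to 1.5 mM. Values are arithmetic means ± SD of three independent experiments.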"}, "[5]": {"system": "resistant clinical isolates of C. albicans", "parameters": "unit not given beside the values", "conditions": "ref [69], cited from earlier work"}, "[6]": {"target": "C. albicans sterol α-demethylase (a.k.a. Erg11 or CYP51)", "conditions": "ref [71],[72]; cited from earlier work"}, "[7]": {"conditions": "in the presence of fluconazole; lowest value; ref [45]; cited from earlier work"}}, "note": "Read-outs that look alike come from different tables or passages of the source.", "data": [{"smiles": "Cc1c(Cl)ccc2c1NC(=O)[C@@]21[C@H]2C(=O)N(c3ccccc3)C(=O)[C@H]2[C@H]2CN(C(=O)OCc3ccccc3)CCN21", "note": "(racemic) [Compound 31, (±)-benzyl (3R,3a′R,3b′S,9a′S)-6-chloro-7-methyl-1′,2,3′-trioxo-2′-phenyl-2′,3′,3a′,3b′,4′,6′,7′,9a′-octahydrospiro[indoline-3,9′-pyrrolo[3′,4′:3,4]pyrrolo[1,2-a]pyrazine]-5′(1′H)-carboxylate]", "values": [{"measurement": "EC50", "setting": "[1]; enhancing the effect of fluconazole against some resistant strains, lowest value", "value": "≥ 2", "unit": "nM"}, {"measurement": "Growth (OD600) +Cpd 31 +Fluc", "setting": "[1]; isolate 17", "value": 0.76, "unit": "OD600"}, {"measurement": "Growth (OD600) +Cpd 31 +Fluc", "setting": "[1]; isolate 23", "value": 0.60, "unit": "OD600"}, {"measurement": "Growth (OD600) +Cpd 31 +Fluc", "setting": "[1]; isolate 26", "value": 0.83, "unit": "OD600"}, {"measurement": "Growth (OD600) +Cpd 31 +Fluc", "setting": "[1]; isolate 33", "value": 0.88, "unit": "OD600"}, {"measurement": "Growth (OD600) +Cpd 31 +Fluc", "setting": "[1]; isolate 36", "value": 1.07, "unit": "OD600"}, {"measurement": "Growth (OD600) +Cpd 31 +Fluc", "setting": "[1]; isolate 45", "value": 1.03, "unit": "OD600"}, {"measurement": "EC50", "setting": "[1]; read-out: Potency +Cpd 31 EC50, isolate 45, fluconazole 64 μg/mL, mean ± SD of three experiments", "value": "16 ± 0.002", "unit": "nM"}, {"measurement": "MICcpd (MIC90)", "setting": "[2]; isolate 26", "value": ">30", "unit": "µM"}, {"measurement": "FICI", "setting": "[2]; isolate 26", "value": 0.14}, {"measurement": "MICcpd(+Flc) (MIC90)", "setting": "[2]; isolate 26", "value": 0.3, "unit": "µM"}, {"measurement": "MICcpd (MIC90)", "setting": "[2]; isolate 45", "value": ">30", "unit": "µM"}, {"measurement": "FICI", "setting": "[2]; isolate 45", "value": 0.13}, {"measurement": "MICcpd(+Flc) (MIC90)", "setting": "[2]; isolate 45", "value": 0.03, "unit": "µM"}, {"measurement": "MICcpd (MIC90)", "setting": "[2]; strain HLY4123", "value": ">300", "unit": "µM"}, {"measurement": "FICI", "setting": "[2]; strain HLY4123", "value": 0.25}, {"measurement": "MICcpd(+Flc) (MIC90)", "setting": "[2]; strain HLY4123", "value": 0.03, "unit": "µM"}, {"measurement": "FIC index", "setting": "[2]; with fluconazole, in all of the strains tested (susceptible and resistant)", "value": "below 0.5"}, {"measurement": "toxicity of compound alone against the strains", "setting": "[2]; without fluconazole, at the solubility limit", "value": "did not have measurable toxicity"}, {"measurement": "EC50", "setting": "[3]", "value": "0.3 ± 0.01", "unit": "nM"}, {"measurement": "cytotoxicity", "setting": "[4]", "value": "low toxicity"}]}, {"smiles": "OC(Cn1cncn1)(Cn1cncn1)c1ccc(F)cc1F", "note": "[Fluconazole, fluconazole, reference compound]", "values": [{"measurement": "MICFlc", "setting": "[5]; isolate 17", "value": 32}, {"measurement": "MICFlc", "setting": "[5]; isolate 23", "value": 32}, {"measurement": "MICFlc", "setting": "[5]; isolate 26", "value": 32}, {"measurement": "MICFlc", "setting": "[5]; isolate 33", "value": 64}, {"measurement": "MICFlc", "setting": "[5]; isolate 36", "value": 64}, {"measurement": "MICFlc", "setting": "[5]; isolate 45", "value": 128}, {"measurement": "Ki", "setting": "[6]", "value": 30, "unit": "nM"}, {"measurement": "Growth (OD600) +Fluc", "setting": "[1]; isolate 17", "value": 3.96, "unit": "OD600"}, {"measurement": "Growth (OD600) +Fluc", "setting": "[1]; isolate 23", "value": 6.77, "unit": "OD600"}, {"measurement": "Growth (OD600) +Fluc", "setting": "[1]; isolate 26", "value": 6.44, "unit": "OD600"}, {"measurement": "Growth (OD600) +Fluc", "setting": "[1]; isolate 33", "value": 7.38, "unit": "OD600"}, {"measurement": "Growth (OD600) +Fluc", "setting": "[1]; isolate 36", "value": 5.08, "unit": "OD600"}, {"measurement": "Growth (OD600) +Fluc", "setting": "[1]; isolate 45", "value": 9.17, "unit": "OD600"}, {"measurement": "MIC90", "setting": "[2]; read-out: MIC90 for fluconazole, susceptible strain, synazo-1 present at 300 nM", "value": 0.125, "unit": "µM"}, {"measurement": "MIC90", "setting": "[2]; read-out: MICFlc (MIC90), isolate 26, fluconazole alone", "value": 836, "unit": "µM"}, {"measurement": "MIC90", "setting": "[2]; read-out: MICFlc (MIC90), isolate 45, fluconazole alone", "value": 836, "unit": "µM"}, {"measurement": "MIC90", "setting": "[2]; read-out: MICFlc (MIC90), strain HLY4123, fluconazole alone", "value": 0.5, "unit": "µM"}]}, {"smiles": "CN[C@H]1CC[C@@H](c2ccc(Cl)c(Cl)c2)c2ccccc21", "note": "[sertraline]", "values": [{"measurement": "MIC", "setting": "[7]", "value": "≥ 0.5", "unit": "µg/mL"}]}]}
